Ten compounds from ChEMBL document CHEMBL1131342, “Design, synthesis, and antiviral activity of alpha-nucleosides: D- and L-isomers of lyxofuranosyl- and (5-deoxylyxofuranosyl)benzimidazoles” (J Med Chem, 1998) can be followed below.

The species entered for the first test is Homo sapiens. The experiment in a line: Compound was evaluated for the cytotoxicity scored on HFF cells at time of HCMV plaque enumeration. It counts as functional.
Conditions: not given
Summed up:
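Stationary HFF cells not affected by virus, inspected microscopically for visual cytotoxicity at the time of HCMV plaque counting (7 days, 37 °C). Duplicate experiments.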
The compound `Nc1nc2c(ncn2COC(CO)CO)c(=O)[nH]1` [GANCICLOVIR] displayed an IC50 above 100 µM.

For `OC[C@H]1O[C@@H](n2c(S)nc3cc(Cl)c(Cl)cc32)[C@H](O)[C@@H]1O`, the IC50 was above 100 µM.

`CNc1nc2cc(Cl)c(Cl)cc2n1[C@@H]1O[C@@H](CO)[C@@H](O)[C@H]1O` gave an IC50 above 100 µM.

For the compound `CSc1nc2cc(Cl)c(Cl)cc2n1[C@@H]1O[C@@H](CO)[C@@H](O)[C@H]1O`, the IC50 was above 100 µM.

As for `CCCNc1nc2cc(Cl)c(Cl)cc2n1[C@@H]1O[C@@H](C)[C@@H](O)[C@H]1O`, the IC50 was 100 µM.

Compound `CCCNc1nc2cc(Cl)c(Cl)cc2n1[C@@H]1O[C@@H](CO)[C@@H](O)[C@H]1O` had an IC50 above 100 µM.

`CCCNc1nc2cc(Cl)c(Cl)cc2n1[C@@H]1O[C@H](C)[C@@H](O)[C@H]1O` came in with an IC50 above 100 µM.

Regarding `CNc1nc2cc(Cl)c(Cl)cc2n1[C@@H]1O[C@H](CO)[C@@H](O)[C@H]1O`, the IC50 was above 100 µM.

For `OC[C@@H]1O[C@@H](n2c(S)nc3cc(Cl)c(Cl)cc32)[C@H](O)[C@@H]1O`, the IC50 is above 100 µM.

In another test the test system is Human betaherpesvirus 5. The experiment in a line: Compound was evaluated for its antiviral activity by its ability to inhibit Towne strain of HCMV virus.The plaque assay was used. It is filed as functional, organism-based.
Conditions: not given
Summed up: (§1)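 HFF monolayers in 24-well dishes infected with about 100 pfu HCMV/cm² (Towne or AD169). After adsorption, compound in growth medium at four to eight concentrations, duplicate wells, 7 days at 37 °C. Crystal violet stain, microscopic plaques counted, percent reduction vs no drug. IC50 from regression on log concentration; ganciclovir control.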
In turn, `OC[C@H]1O[C@H](n2c(Br)nc3cc(Cl)c(Cl)cc32)[C@@H](O)[C@H]1O` (stereo in doubt; 4a) gave an IC50 of 2.8 µM.

Another test relates to Human alphaherpesvirus 1. The experiment in a line: Antiviral activity evaluated by their ability to inhibit the KOS strain of herpes simplex virus type-1 (HSV-1).ELISA was used.
Conditions: not given
For the compound `OC[C@H]1O[C@@H](n2c(S)nc3cc(Cl)c(Cl)cc32)[C@H](O)[C@@H]1O`, the IC50 is above 100 µM.

`CNc1nc2cc(Cl)c(Cl)cc2n1[C@@H]1O[C@@H](CO)[C@@H](O)[C@H]1O` registered an IC50 above 100 µM.

Turning to `CSc1nc2cc(Cl)c(Cl)cc2n1[C@@H]1O[C@@H](CO)[C@@H](O)[C@H]1O`, the IC50 is above 100 µM.

`CCCNc1nc2cc(Cl)c(Cl)cc2n1[C@@H]1O[C@@H](C)[C@@H](O)[C@H]1O`: the IC50 was above 100 µM.

In turn, `CCCNc1nc2cc(Cl)c(Cl)cc2n1[C@@H]1O[C@@H](CO)[C@@H](O)[C@H]1O` registered an IC50 above 100 µM.

The compound `CNc1nc2cc(Cl)c(Cl)cc2n1[C@@H]1O[C@H](CO)[C@@H](O)[C@H]1O` yielded an IC50 above 100 µM.

For `OC[C@@H]1O[C@@H](n2c(S)nc3cc(Cl)c(Cl)cc32)[C@H](O)[C@@H]1O`, the IC50 is above 100 µM.

The next test concerns Human alphaherpesvirus 1. Description: Antiviral activity against KOS strain of herpes simplex virus type-1 (HSV-1).ELISA was used.
Conditions: not given
(In general: In an ELISA, binding on a coated surface is turned into a signal by an enzyme label.)
`OC[C@H]1O[C@H](n2c(Br)nc3cc(Cl)c(Cl)cc32)[C@@H](O)[C@H]1O` (stereo in doubt; 4a) had an IC50 above 100 µM.

The test system of a further test is Human betaherpesvirus 5. The experiment in a line: Compound was evaluated for its antiviral activity against HCMV virus using Yield reduction assay.
Conditions: not given
On to `OC[C@H]1O[C@@H](n2c(S)nc3cc(Cl)c(Cl)cc32)[C@H](O)[C@@H]1O`, for which the IC90 was above 100 µM.

Turning to `CCCNc1nc2cc(Cl)c(Cl)cc2n1[C@@H]1O[C@@H](C)[C@@H](O)[C@H]1O`, the 90% effect level (IC90) was put at 2.8 µM.

Compound `OC[C@H]1O[C@H](n2c(Br)nc3cc(Cl)c(Cl)cc32)[C@@H](O)[C@H]1O` (stereo in doubt; 4a) returned an IC90 of 0.8 µM.

Regarding `CCCNc1nc2cc(Cl)c(Cl)cc2n1[C@@H]1O[C@@H](CO)[C@@H](O)[C@H]1O`, the IC90 was found to be 19 µM.

`CCCNc1nc2cc(Cl)c(Cl)cc2n1[C@@H]1O[C@H](C)[C@@H](O)[C@H]1O` came in with an IC90 of 2 µM.

`CNc1nc2cc(Cl)c(Cl)cc2n1[C@@H]1O[C@H](CO)[C@@H](O)[C@H]1O` had an IC90 above 100 µM.

On to `OC[C@@H]1O[C@@H](n2c(S)nc3cc(Cl)c(Cl)cc32)[C@H](O)[C@@H]1O`, for which the IC90 was above 100 µM.

In another test the test system is Human betaherpesvirus 5. The experiment in a line: Antiviral activity assayed by ability to inhibit Towne strain of HCMV virus. It counts as functional, organism-based. Particulars: Human betaherpesvirus 5. Summed up: as §1
Compound `OC[C@H]1O[C@@H](n2c(S)nc3cc(Cl)c(Cl)cc32)[C@H](O)[C@@H]1O` gave an IC50 above 100 µM.

Consider `CNc1nc2cc(Cl)c(Cl)cc2n1[C@@H]1O[C@@H](CO)[C@@H](O)[C@H]1O`, for which the IC50 is above 100 µM.

Compound `CSc1nc2cc(Cl)c(Cl)cc2n1[C@@H]1O[C@@H](CO)[C@@H](O)[C@H]1O` came in with an IC50 above 100 µM.

Turning to `CCCNc1nc2cc(Cl)c(Cl)cc2n1[C@@H]1O[C@@H](C)[C@@H](O)[C@H]1O`, the midpoint of inhibition, the IC50, lay at 32 µM.

With `CCCNc1nc2cc(Cl)c(Cl)cc2n1[C@@H]1O[C@@H](CO)[C@@H](O)[C@H]1O`, the IC50 is above 100 µM.

`CCCNc1nc2cc(Cl)c(Cl)cc2n1[C@@H]1O[C@H](C)[C@@H](O)[C@H]1O` had an IC50 of 10 µM.

For the compound `CNc1nc2cc(Cl)c(Cl)cc2n1[C@@H]1O[C@H](CO)[C@@H](O)[C@H]1O`, the half-inhibitory concentration (IC50) was above 100 µM.

For `OC[C@@H]1O[C@@H](n2c(S)nc3cc(Cl)c(Cl)cc32)[C@H](O)[C@@H]1O`, the IC50 was above 100 µM.

Another test deals with KB. Description: Compound was evaluated for the cytotoxicity by the inhibition of KB cell growth. It counts as functional, cell-based. Particulars: Homo sapiens. The essentials:
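KB cells plated at 3000–5000 cells/well and incubated overnight. Compound added in quadruplicate at six to eight concentrations, 48 h at 37 °C under CO₂, spanning two population doublings. Ethanol fixation, 0.1% crystal violet stain, dye eluted with acidified ethanol, absorbance at 570 nm. IC50 by regression on log concentration; 2-acetylpyridine thiosemicarbazone control.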
Take `Nc1nc2c(ncn2COC(CO)CO)c(=O)[nH]1` [GANCICLOVIR]: the IC50 was above 100 µM.

`OC[C@H]1O[C@@H](n2c(S)nc3cc(Cl)c(Cl)cc32)[C@H](O)[C@@H]1O` came in with an IC50 above 100 µM.

In the case of `CNc1nc2cc(Cl)c(Cl)cc2n1[C@@H]1O[C@@H](CO)[C@@H](O)[C@H]1O`, the IC50 was above 100 µM.

Take `CSc1nc2cc(Cl)c(Cl)cc2n1[C@@H]1O[C@@H](CO)[C@@H](O)[C@H]1O`: the half-maximal inhibitory concentration (IC50) is above 100 µM.

Compound `CCCNc1nc2cc(Cl)c(Cl)cc2n1[C@@H]1O[C@@H](C)[C@@H](O)[C@H]1O` had an IC50 of 65 µM.

In the case of `CCCNc1nc2cc(Cl)c(Cl)cc2n1[C@@H]1O[C@@H](CO)[C@@H](O)[C@H]1O`, the IC50 is above 100 µM.

For `CNc1nc2cc(Cl)c(Cl)cc2n1[C@@H]1O[C@H](CO)[C@@H](O)[C@H]1O`, the IC50 was above 100 µM.

The compound `OC[C@@H]1O[C@@H](n2c(S)nc3cc(Cl)c(Cl)cc32)[C@H](O)[C@@H]1O` came in with an IC50 above 100 µM.

The subject of a further test is Human betaherpesvirus 5. Description: Compound was evaluated for the Yield reduction assays on HCMV virus,. It is filed as functional.
Conditions: not given
Summed up: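 HFF cells in 96-well plates inoculated with HCMV at moi 0.5–1 pfu/cell. Compound in duplicate at 100 to 0.14 μM (1:3 serial dilutions), 7 days at 37 °C, then one freeze–thaw. Progeny titred by serial 1:3 dilution onto fresh HFF monolayers with plaque counting. IC90 from linear regression vs log concentration; ganciclovir control.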
`Nc1nc2c(ncn2COC(CO)CO)c(=O)[nH]1` [GANCICLOVIR] returned an IC90 of 1.6 µM.

In the next test the test system is Human betaherpesvirus 5. The experiment in a line: Compound was evaluated for the Antiviral activity against the AD169 strain of HCMV virus.
Conditions: not given
It is filed as functional, organism-based. Summed up: as §1
As for `OC[C@H]1O[C@H](n2c(Br)nc3cc(Cl)c(Cl)cc32)[C@@H](O)[C@H]1O` (stereo in doubt; 4a), inhibition was half-maximal at 0.8 µM (IC50).

Still in this test, the particulars now being: Human betaherpesvirus 5.
The compound `CCCNc1nc2cc(Cl)c(Cl)cc2n1[C@@H]1O[C@@H](CO)[C@@H](O)[C@H]1O` displayed an IC50 of 11 µM.

The term IC50 denotes the concentration needed to halve the response being measured. A lower IC50 goes with greater potency in that assay. One may read the IC90 as the concentration needed for an effect of 90%.
